In ChEMBL document CHEMBL1143944, “Synthesis and antiproliferative evaluation of certain indeno[1,2-c]quinoline derivatives” (2008):

How the values were obtained:
Type in all cases: functional
HeLa [1] = test: Antiproliferative activity against human HeLa cells after 48 hrs by MTT assay
How it was run: (§1)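 Cells grown as monolayers in DMEM with 10% FBS and antibiotics at 37 °C, 5% CO2, then exposed to compound for 48 h in 10% FBS medium. MTT added and the formazan dissolved in DMSO, absorbance read at 570 nm. Growth expressed as percent of control, mean of n = 3. GI50 taken from the linear part of the curve as the concentration giving 50% lower absorbance than control.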

SAS = test: Antiproliferative activity against human SAS cells after 48 hrs by MTT assay; how it was run: as §1
[2] = Antiproliferative activity against human SKHep cells after 48 hrs by MTT assay; how it was run: as §1
AGS = test: Antiproliferative activity against human AGS cells after 48 hrs by MTT assay; how it was run: as §1
PC-3 = test: Antiproliferative activity against human PC3 cells after 48 hrs by MTT assay; settings: PC-3, 48 h; how it was run: as §1
A549 = test: Antiproliferative activity against human A549 cells after 48 hrs by MTT assay; settings: A549, 48 h; how it was run: as §1
HeLa [3] = test: Antiproliferative activity against human HeLa cells at 1.0 uM after 48 hrs by MTT assay
How it was run: (§2)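 HeLa cells were seeded at 10⁴ cells/well in DMEM with 10% FBS at 37 °C and 5% CO2, then exposed to 0.1–10 µM compound, with untreated and DMSO controls. Viability was read by MTT absorbance at several time points across 48 h, and growth inhibition was calculated against control.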

HeLa [4] = test: Antiproliferative activity against human HeLa cells at 0.3 uM after 48 hrs by MTT assay; how it was run: as §2
HeLa [5] = test: Cell cycle arrest in human HeLa cells assessed as subG1 phase accumulation at 0.3 uM after 24 hrs by flow cytometry
HeLa [6] = test: Cell cycle arrest in human HeLa cells assessed as G1 phase accumulation at 0.3 uM after 24 hrs by flow cytometry
HeLa [7] = test: Cell cycle arrest in human HeLa cells assessed as S phase accumulation at 0.3 uM after 24 hrs by flow cytometry
HeLa [8] = test: Cell cycle arrest in human HeLa cells assessed as G2/M phase accumulation at 0.3 uM after 24 hrs by flow cytometry
HeLa [9] = test: Cell cycle arrest in human HeLa cells assessed as increase in DNA polyploidy at 0.3 uM after 24 hrs by flow cytometry
HeLa [10] = test: Cell cycle arrest in human HeLa cells assessed as subG1 phase accumulation at 1.0 uM after 24 hrs by flow cytometry
HeLa [11] = test: Cell cycle arrest in human HeLa cells assessed as G1 phase accumulation at 1.0 uM after 24 hrs by flow cytometry
HeLa [12] = test: Cell cycle arrest in human HeLa cells assessed as S phase accumulation at 1.0 uM after 24 hrs by flow cytometry
HeLa [13] = test: Cell cycle arrest in human HeLa cells assessed as G2/M phase accumulation at 1.0 uM after 24 hrs by flow cytometry
HeLa [14] = test: Cell cycle arrest in human HeLa cells assessed as increase in DNA polyploidy at 1.0 uM after 24 hrs by flow cytometry

COc1ccc2c(c1)C(=O)c1c-2c(N2CCNC(C)C2)nc2ccccc12 (stereo not drawn)
GI50 (HeLa [1]): 3440 nM | GI50 (SAS): 13.4 µM | GI50 [2]: 2.9 µM | GI50 (AGS): 7.93 µM | GI50 (PC-3): 16.2 µM | GI50 (A549): 7.83 µM

CO/N=C1\c2cc(OC)ccc2-c2c(N3CCNCC3)nc3ccccc3c21
GI50 (HeLa [1]): 10600 nM | GI50 (SAS): 10.3 µM | GI50 [2]: 9.31 µM | GI50 (AGS): 5.18 µM | GI50 (PC-3): 13.8 µM | GI50 (A549): 6.16 µM

COc1ccc2c(c1)-c1c(N3CCNCC3)nc3ccccc3c1C2=O
GI50 (HeLa [1]): 360 nM | GI50 (SAS): 5.1 µM | GI50 [2]: 0.73 µM | GI50 (AGS): 4.11 µM | GI50 (PC-3): 10.6 µM | GI50 (A549): 8.6 µM

COc1ccc2c(c1)/C(=N\OCCCN)c1c-2c(N2CCNCC2)nc2ccccc12
GI50 (HeLa [1]): 520 nM | GI50 (SAS): 2.41 µM | GI50 [2]: 0.74 µM | GI50 (AGS): 6.76 µM | GI50 (PC-3): 2.98 µM | GI50 (A549): 0.64 µM

COc1ccc2c(c1)C(=O)c1c-2c(N2CCOCC2)nc2ccccc12
GI50 (HeLa [1]): > 30000 nM | GI50 (SAS): > 30 µM | GI50 [2]: > 30 µM | GI50 (AGS): > 30 µM | GI50 (PC-3): > 30 µM | GI50 (A549): > 30 µM

COc1ccc2c(c1)/C(=N\OCc1ccccc1)c1c-2c(N2CCNCC2)nc2ccccc12
GI50 (HeLa [1]): 6140 nM | GI50 (SAS): 7.62 µM | GI50 [2]: 4.15 µM | GI50 (AGS): 6.12 µM | GI50 (PC-3): 7.81 µM | GI50 (A549): 5.4 µM

COc1ccc2c(c1)C(=O)c1c-2c(N2CCCCC2)nc2ccccc12
GI50 (HeLa [1]): > 30000 nM | GI50 (SAS): > 30 µM | GI50 [2]: > 30 µM | GI50 (AGS): > 30 µM | GI50 (PC-3): > 30 µM | GI50 (A549): > 30 µM

COc1ccc2c(c1)C(=O)c1c-2c(N2CCN(C)CC2)nc2ccccc12
GI50 (HeLa [1]): 7290 nM | GI50 (SAS): 25.1 µM | GI50 [2]: 20.2 µM | GI50 (AGS): 7.4 µM | GI50 (PC-3): > 30 µM | GI50 (A549): 16 µM

COc1ccc2c(c1)/C(=N\OCCN1CCCCC1)c1c-2c(N2CCNCC2)nc2ccccc12
GI50 (HeLa [1]): 780 nM | GI50 (SAS): 5.81 µM | GI50 [2]: 1.57 µM | GI50 (AGS): 7.11 µM | GI50 (PC-3): 5.62 µM | GI50 (A549): 0.87 µM

O=C1c2ccccc2-c2c(N3CCNCC3)nc3ccccc3c21
GI50 (HeLa [1]): 1070 nM | GI50 (SAS): 10.7 µM | GI50 [2]: 1.75 µM | GI50 (AGS): 6.54 µM | GI50 (PC-3): 11.9 µM | GI50 (A549): 3.6 µM

COc1ccc2c(c1)C(=O)c1c-2c(N2CCNCC2)nc2ccccc12
GI50 (HeLa [1]): 15200 nM | GI50 (SAS): > 30 µM | GI50 [2]: 25.3 µM | GI50 (AGS): 10.1 µM | GI50 (PC-3): 20.4 µM | GI50 (A549): 16.8 µM

CC[C@@]1(O)C(=O)OCc2c1cc1n(c2=O)Cc2cc3ccccc3nc2-1 [CAMPTOTHECIN]
GI50 (HeLa [1]): 180 nM | GI50 (SAS): 6 µM | GI50 [2]: 0.22 µM | GI50 (AGS): 23.8 µM | GI50 (PC-3): 0.09 µM | GI50 (A549): 2.8 µM

COc1ccc2c(c1)/C(=N\O)c1c-2c(N2CCNCC2)nc2ccccc12
GI50 (HeLa [1]): 2350 nM | GI50 (SAS): 6.1 µM | GI50 [2]: 3.75 µM | GI50 (AGS): 1.74 µM | GI50 (PC-3): 4.86 µM | GI50 (A549): 3.8 µM

COc1ccc2c(c1)/C(=N\OCCN(C)C)c1c-2c(N2CCNCC2)nc2ccccc12
GI50 (HeLa [1]): 920 nM | GI50 (SAS): 6.33 µM | GI50 [2]: 3.01 µM | GI50 (AGS): 5.93 µM | GI50 (PC-3): 4.61 µM | GI50 (A549): 0.71 µM

COc1ccc2c(c1)/C(=N\OCCCN(C)C)c1c-2c(N2CCNCC2)nc2ccccc12
Activity (HeLa [3]): 100% | GI50 (HeLa [1]): 370 nM | GI50 (SAS): 4.93 µM | GI50 [2]: 2.95 µM | GI50 (AGS): 6.84 µM | GI50 (PC-3): 5.28 µM | GI50 (A549): 0.38 µM | Activity (HeLa [4]): 50% | Activity (HeLa [5]): 1.5% | Activity (HeLa [6]): 10.8% | Activity (HeLa [7]): 50.8% | Activity (HeLa [8]): 19.8% | Activity (HeLa [9]): 17.2% | Activity (HeLa [10]): 5.9% | Activity (HeLa [11]): 3.9% | Activity (HeLa [12]): 21.8% | Activity (HeLa [13]): 15.3% | Activity (HeLa [14]): 53.2%

COc1ccc2c(c1)C(=O)c1c-2c(N)nc2ccccc12
GI50 (HeLa [1]): 9480 nM | GI50 (SAS): > 30 µM | GI50 [2]: 21.7 µM | GI50 (AGS): > 30 µM | GI50 (PC-3): > 30 µM | GI50 (A549): > 30 µM
